Assay [1] addresses T1, Polyunsaturated fatty acid 5-lipoxygenase (Homo sapiens, UniProt P09917).
T1 sequence (P09917 whole entry): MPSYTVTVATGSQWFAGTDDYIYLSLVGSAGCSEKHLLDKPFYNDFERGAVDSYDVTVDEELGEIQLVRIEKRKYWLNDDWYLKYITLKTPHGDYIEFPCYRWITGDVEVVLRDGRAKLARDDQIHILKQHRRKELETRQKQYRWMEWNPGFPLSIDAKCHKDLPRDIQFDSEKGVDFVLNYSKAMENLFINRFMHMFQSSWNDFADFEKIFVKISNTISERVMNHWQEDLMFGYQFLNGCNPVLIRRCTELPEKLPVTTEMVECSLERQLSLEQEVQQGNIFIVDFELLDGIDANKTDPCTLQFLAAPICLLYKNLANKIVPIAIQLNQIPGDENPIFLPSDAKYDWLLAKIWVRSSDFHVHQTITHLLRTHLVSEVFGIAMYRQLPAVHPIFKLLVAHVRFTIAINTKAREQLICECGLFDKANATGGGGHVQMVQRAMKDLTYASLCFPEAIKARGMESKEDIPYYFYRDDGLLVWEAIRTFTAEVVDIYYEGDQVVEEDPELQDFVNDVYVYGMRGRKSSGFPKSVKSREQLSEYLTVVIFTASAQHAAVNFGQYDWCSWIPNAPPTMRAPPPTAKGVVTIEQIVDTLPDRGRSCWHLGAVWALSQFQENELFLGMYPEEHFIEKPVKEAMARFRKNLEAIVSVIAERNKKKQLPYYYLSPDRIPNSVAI
Kind of assay: Inhibition of 5-LO in human PMNL using arachidonic acid as substrate preincubated for 15 mins. The gist of the method:
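PMNL were isolated from buffy coats by dextran sedimentation, Nycoprep centrifugation and hypotonic lysis of erythrocytes, then resuspended in PBS pH 7.4 with 1 mg/mL glucose and 1 mM CaCl₂. Cells were pre-incubated with compound for 15 min at 37 °C, then stimulated with A23187 plus AA for 10 min at 37 °C. 15-LO comes from eosinophils and 12-LO from adhering platelets in the preparation. After methanol/HCl stop and PGB₁ addition, metabolites were extracted and quantified by HPLC. Mean ± S.E.M., n = 3–4.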

Assay [2] has as its target T1, Polyunsaturated fatty acid 5-lipoxygenase. Nature of the assay: Inhibition of human recombinant 5-LO expressed in Escherichia coli BL21 using arachidonic acid as substrate after 10 mins. The gist of the method:
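Purified 5-LO was diluted in PBS/EDTA and pre-incubated with compound for 5–10 min at 4 °C, then pre-warmed for 30 s at 37 °C. The reaction was started with 2 mM CaCl₂ plus AA, run 10 min at 37 °C and stopped with ice-cold methanol. Products were analysed by HPLC.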

Consider `O=C1C=C(Cc2ccccc2)C(=O)CC1=O`, for which the IC50 in assay [1] and in assay [2] was more than 10 µM in each case.

With `O=C1CC(=O)C(=O)C(CC2CCCCC2)C1=O`, the IC50 in assay [1] and in assay [2] was more than 10 µM in each case.

For `COC1=CC(=O)C(=O)C(Cc2ccc3ccccc3c2)C1=O` (stereo not drawn), the IC50 in assay [1] and in assay [2] was more than 10 µM in each case.

Turning to `COC1=CC(=O)C(=O)C(Cc2ccccc2)C1=O` (stereo not drawn), the half-maximal inhibitory concentration (IC50) in assay [1] and in assay [2] was more than 10 µM in each case.

These data come from BindingDB's records for doi:10.1016/j.ejmech.2013.06.039 (University of Salerno, 2013).
